TAAR1 agonist: human TAAR1 agonists, primary screen, Fluo-8 calcium fluorescence, CHO RD-HGA16 cells. Trace amine-associated receptor 1 (Homo sapiens), Q96RJ0. vehicle wells 0%, saturating PEA agonist 100%. activation, % at 3 µM. hit rate 0.99% among 360,000. AID 624467, 2012;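 active means activation above the mean activation of all test compounds in the run plus 3 SD, cut at about 38% in these data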
Target sequence (Q96RJ0 whole entry, looked up): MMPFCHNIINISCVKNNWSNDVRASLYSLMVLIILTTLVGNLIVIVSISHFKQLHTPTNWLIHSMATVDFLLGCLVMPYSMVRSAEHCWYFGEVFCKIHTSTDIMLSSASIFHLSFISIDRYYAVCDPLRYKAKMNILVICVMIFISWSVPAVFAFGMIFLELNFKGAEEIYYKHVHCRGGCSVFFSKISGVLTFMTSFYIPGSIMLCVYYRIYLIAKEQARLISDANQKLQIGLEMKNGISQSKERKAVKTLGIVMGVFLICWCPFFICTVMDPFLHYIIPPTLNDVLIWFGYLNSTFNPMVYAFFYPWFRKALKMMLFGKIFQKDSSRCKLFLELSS
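Repeats: no replicates (n 1) | Material: CHO-derived RD-HGA16 cells with stable Gα16 and human TAAR1 | Technique: Kinetic Fluo-8 calcium fluorescence | Schedule: 17-24 h seeding, 75 min 37 °C dye, 30 min RT | Evaluation: % activation from peak over basal fluorescence ratio, DMSO-to-PEA scaled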
TAAR1 antagonist: human TAAR1 antagonists, primary screen, Fluo-8 calcium fluorescence, CHO RD-HGA16 cells; antagonist; inhibition, % at 3 µM; hit rate 1.5% among 360,000;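 active means inhibition above a per-plate cutoff, the mean inhibition of test compounds on that plate plus 3 SD, cut at about 49% in these data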
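Test system – hTAAR1-expressing CHO RD-HGA16 cells, Gα16-coupled · Also added – β-PEA at EC80 concentration, post-compound challenge · Compound – 3 µM, single point · Incubation – dye loading 75 min at 37 °C, then 30 min room temperature · Measured by – Fluo-8 intracellular calcium dye fluorescence, real-time kinetic reads · Benchmarks – vehicle and agonist controls · Replicates – singlicate, one well per test compound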
OX1R antag-1: OX1R (HCRTR1) antagonists, primary screen, fluorescence, CHO/OX1R cells, Fluo-8 calcium, orexin A; hit rate 0.43% among 330,000; Orexin/Hypocretin receptor type 1 (Homo sapiens), O43613; Fluo-8 calcium fluorescence; AID 434989, 2010; inhibition, % at 5 µM;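 active means inhibition above its plate's threshold, mean inhibition of all tested compounds on the plate plus 3 SD, cut at about 37% in these data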
OX1R antag-2: antagonists of human orexin 1 receptor (OX1R); Orexin/Hypocretin receptor type 1 (Homo sapiens), O43613; OX1R-expressing cells, FRET antagonist read-out; inhibition, % at 6.6 µM; hit rate 1.8% among 330,000; AID 485270, 2010; in the data active means inhibition mostly above about 38%, no sharp cut-off; inactive means mostly below about 40%
CHO parental Ca: ATP-evoked calcium signal inhibitors, parental CHO, primary screen, counter-screen for OX1R antagonist project, cell-based, fluorescence, Fluo-8 calcium dye | parental CHO-K1, ATP-induced calcium, Fluo-8 fluorescence | inhibition, % at 5.6 µM | hit rate 0.63% among 330,000;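 active means inhibition above that plate's mean sample inhibition plus 3 SD, cut at about 26% in these data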
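Assay system: untransfected parental CHO cell line. Also added: ATP agonist challenge. Dosing: one dose, 5.6 µM nominal. Measured by: Fluo-8 fluorescence. Read-out: % inhibition. Benchmarks: ATP wells versus no-ATP DMSO wells. Repeats: no replicates.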
TAAR1 nonsel count: nonselective antagonists in TAAR1 counter-screen cells, counter-screen for hTAAR1 antagonist project, cell-based, fluorescence, calcium | counterscreen cell line, antagonist mode | hit rate 77% among 2,400 | shares compounds with TAAR1 antagonist | inhibition, % at 3 µM; in the data active means inhibition above about 22%;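 further: CHO-Ga16 host cells stimulated with ATP at an EC80 level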
TAAR1 ant conf: human TAAR1 antagonists, retest of hits, confirmation, cell-based, fluorescence. TAAR1-expressing cells, fluorescence antagonist read-out. shares compounds with TAAR1 antagonist. hit rate 40% among 2,400. AID 651785, 2012. inhibition, % at 3 µM; in the data active means inhibition above about 49%;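 further: CHO-Ga16 host cells challenged with agonist PEA near its EC80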
Ga16 ag counter: calcium activation in Ga16-expressing cells, counter-screen for TAAR1 antagonist project, cell-based, fluorescence. shares compounds with TAAR1 antagonist. agonist counterscreen. activation, % at 3 µM. hit rate 18% among 2,400. AID 651953, 2012; in the data active means activation above about 12%
TAAR1 ag counter: TAAR1 activation by candidate antagonists – cell-based, fluorescence, counter-screen for TAAR1 antagonist project. AID 651955, 2012. activation, % at 3 µM. shares compounds with TAAR1 antagonist. hit rate 2% among 2,400. hTAAR1 cell line, agonist mode; in the data active means activation above about 37%;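 further: CHO cells stably expressing TAAR1 with calcium dye readout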
A number is an active result. The list is not random: actives were taken first. Their share in the collection is about 4%.

Screening C=CCN=C1NC(c2cccc(C(F)(F)F)c2)C(C(=O)OC)=C(C)N1Cc1ccccc1C(F)(F)F (stereo not given) returned TAAR1 agonist inactive and TAAR1 antagonist inactive.
For CC(=O)Nc1cccc(C(=O)N/N=C/c2ccccc2F)c1 the results were TAAR1 agonist inactive, TAAR1 antagonist inactive, OX1R antag-1 inactive, OX1R antag-2 inactive and CHO parental Ca inactive.
`CCOC1=C(C#N)CC2(CC1)c1ccccc1-c1ccccc12` gave TAAR1 agonist inactive, TAAR1 antagonist 71, TAAR1 nonsel count 24, TAAR1 ant conf inactive, Ga16 ag counter inactive and TAAR1 ag counter inactive.
Screening O=C(CNC(=O)c1ccc(Br)o1)NNC(=O)c1ccccc1O returned TAAR1 agonist inactive, TAAR1 antagonist inactive, OX1R antag-1 inactive, OX1R antag-2 inactive and CHO parental Ca inactive.
For Cc1ccc(C(C)C)c(OCCNC(=O)c2ccccc2O)c1 the results were TAAR1 agonist inactive, TAAR1 antagonist 58, OX1R antag-1 inactive, OX1R antag-2 inactive, CHO parental Ca inactive, TAAR1 nonsel count inactive, TAAR1 ant conf inactive, Ga16 ag counter inactive and TAAR1 ag counter inactive.
COC(=O)c1cc2c(c3c4cc(C)ccc4n(S(=O)(=O)c4ccc(OC)cc4)c13)C(=O)N(C)C2 was read as TAAR1 agonist inactive and TAAR1 antagonist inactive.
For COc1ccc(C(=O)Nc2ccc3c(c2)CCCN3C(=O)c2cccs2)c(OC)c1 the results were TAAR1 agonist inactive, TAAR1 antagonist 55, OX1R antag-1 inactive, OX1R antag-2 inactive, CHO parental Ca inactive, TAAR1 nonsel count 26, TAAR1 ant conf inactive, Ga16 ag counter inactive and TAAR1 ag counter inactive.
`Nc1[nH]c(C(=O)c2ccc(Br)cc2)c(-c2ccccc2)c1C(=O)NCCc1c[nH]c2ccccc12` gave TAAR1 agonist inactive and TAAR1 antagonist inactive.
Cc1onc(-c2ccccc2Cl)c1C(=O)Nc1cccc(-c2nc3ncccn3c2C)c1 was read as TAAR1 agonist inactive, TAAR1 antagonist 107, OX1R antag-1 inactive, OX1R antag-2 inactive, CHO parental Ca inactive, TAAR1 nonsel count inactive, TAAR1 ant conf inactive, Ga16 ag counter inactive and TAAR1 ag counter inactive.
`O=C(Nc1ccc(O)cc1)c1ccc2c(c1)C(=O)N(Cc1ccccc1)C2=O` gave TAAR1 agonist inactive, TAAR1 antagonist 63, OX1R antag-1 inactive, OX1R antag-2 inactive, CHO parental Ca inactive, TAAR1 nonsel count 22, TAAR1 ant conf inactive, Ga16 ag counter 14 and TAAR1 ag counter inactive.
`Nc1c(CNCc2nnn(Cc3ccccc3)c2N)nnn1Cc1ccccc1` gave TAAR1 agonist inactive and TAAR1 antagonist inactive.
COc1ccc(NC(=O)CSc2nnc(-c3cccnc3)o2)c(OC)c1 was read as TAAR1 agonist inactive, TAAR1 antagonist inactive, OX1R antag-1 inactive, OX1R antag-2 inactive and CHO parental Ca inactive.
Screening O=C(O)CC/C(=N\NC(=O)CNC(=O)c1ccc(F)cc1)c1ccccc1 returned TAAR1 agonist inactive, TAAR1 antagonist inactive, OX1R antag-1 inactive, OX1R antag-2 inactive and CHO parental Ca inactive.
CCOc1ccc(NC(=O)CCC(=O)N2CCSc3ccccc32)cc1 was read as TAAR1 agonist inactive, TAAR1 antagonist 62, OX1R antag-1 inactive, OX1R antag-2 inactive, CHO parental Ca inactive, TAAR1 nonsel count 25, TAAR1 ant conf inactive, Ga16 ag counter inactive and TAAR1 ag counter inactive.
`O=C1CC2c3cc(-c4cc5ccccc5o4)ccc3CCN2C(=O)CN1Cc1ccccc1` (stereo not given) gave TAAR1 agonist inactive, TAAR1 antagonist 54.0, TAAR1 nonsel count 27.3, TAAR1 ant conf inactive, Ga16 ag counter inactive and TAAR1 ag counter inactive.
`CCOc1ccc(CN2CCNC(=O)C2CC(=O)NCCc2ccccn2)cc1` (stereo not given) gave TAAR1 agonist inactive, TAAR1 antagonist inactive, OX1R antag-1 inactive, OX1R antag-2 inactive and CHO parental Ca inactive.
Screening COC(=O)c1ccc(COc2cccn3c(N(C)C(=O)CCC4CCCC4)c(C)nc23)cc1 returned TAAR1 agonist inactive, TAAR1 antagonist 68, TAAR1 nonsel count 34, TAAR1 ant conf 55, Ga16 ag counter inactive and TAAR1 ag counter inactive.
Cc1ccccc1CSCCC(=O)NCCC1=CCCCC1 was read as TAAR1 agonist inactive, TAAR1 antagonist 53, OX1R antag-1 inactive, OX1R antag-2 inactive, CHO parental Ca inactive, TAAR1 nonsel count inactive, TAAR1 ant conf inactive, Ga16 ag counter inactive and TAAR1 ag counter inactive.
For CCOC(=O)C1(Cc2ccccc2C)CCCN(C(=O)c2ccc3nccnc3c2)C1 (stereo not given) the results were TAAR1 agonist inactive, TAAR1 antagonist 67, OX1R antag-1 inactive, OX1R antag-2 inactive, CHO parental Ca inactive, TAAR1 nonsel count 24, TAAR1 ant conf 49, Ga16 ag counter inactive and TAAR1 ag counter inactive.
`CCS(=O)(=O)CCSc1nc2ccccc2o1` gave TAAR1 agonist inactive, TAAR1 antagonist inactive, OX1R antag-1 inactive, OX1R antag-2 inactive and CHO parental Ca inactive.
For O=C(CC(C(=O)c1ccccc1)c1ccccc1)c1ccccc1 (stereo not given) the results were TAAR1 agonist inactive, TAAR1 antagonist 67, TAAR1 nonsel count 23, TAAR1 ant conf inactive, Ga16 ag counter inactive and TAAR1 ag counter inactive.
Screening CN(Cc1c(C(=O)N/N=C/c2c(F)cccc2Cl)nnn1-c1nonc1N)c1ccccc1 returned TAAR1 agonist inactive, TAAR1 antagonist inactive, OX1R antag-1 inactive, OX1R antag-2 inactive and CHO parental Ca inactive.
